Experimental data reported in ChEMBL document CHEMBL1926598, “Synthesis, anti-inflammatory activity and ulcerogenic liability of novel nitric oxide donating/chalcone hybrids” (Bioorg Med Chem, 2012).

Tests used:
Rattus norvegicus [1] = assay: Antiinflammatory activity in albino rat assessed as inhibition of carrageenan-induced paw edema at 100 mg/kg, po administered 30 mins prior to challenge measured after 2 hrs relative to untreated control; type: functional
Procedure, shortened: (§1)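 Adult male albino rats (120–140 g), groups of four, fasted 24 h with water allowed. Test compound suspended in 0.5% w/v CMC in water, given orally at 100 mg/kg; controls received CMC alone. After 30 min, 0.1 mL of 1% carrageenan in saline injected subplantar into right hind paw, saline into left. Paw thickness measured by caliper; % inhibition = [(VR−VL)control − (VR−VL)treated]/(VR−VL)control ×100; one-way ANOVA versus control.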

Rattus norvegicus [2] = assay: Gastric toxicity in albino rat assessed as loss of glandular structure morphology at 100 mg/kg, po after 5 hrs by hematoxylin and eosin staining; type: organism-based; set-up: dose 100 mg/kg, route oral; details: in vivo
Procedure, shortened: (§2)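 Stomach sections from control and treated rats were dewaxed and hydrated through graded alcohols. They were stained with haematoxylin 5–7 min, differentiated 5–10 s in 1% HCl in 70% alcohol, then stained with 1% eosin for 10 min. Mucosa of the fundic stomach was examined by light microscopy.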

Rattus norvegicus [3] = assay: Gastric toxicity in albino rat assessed as change in gastric mucosa structure at 100 mg/kg, po after 5 hrs by hematoxylin and eosin staining; type: organism-based; set-up: dose 100 mg/kg, route oral; details: in vivo; procedure, shortened: as §2
Rattus norvegicus [4] = assay: Antiinflammatory activity in albino rat assessed as inhibition of carrageenan-induced paw edema at 100 mg/kg, po administered 30 mins prior to challenge measured after 1 hr relative to untreated control; type: functional; procedure, shortened: as §1
Rattus norvegicus [5] = assay: Gastric toxicity in albino rat assessed as ulcer index at 100 mg/kg, po after 5 hrs; type: organism-based; set-up: dose 100 mg/kg, route oral; details: in vivo
Procedure, shortened: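 Rats dosed orally at 100 mg/kg in 0.5% CMC (n = 4). Stomach lesions counted and graded by area: level I <1 mm², II 1–3 mm², III >3 mm². Ulcer index = 1×(level I count) + 2×(level II) + 3×(level III). Mean ± SEM; one-way ANOVA versus control.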

Rattus norvegicus [6] = assay: Antiinflammatory activity in albino rat assessed as inhibition of carrageenan-induced paw edema at 100 mg/kg, po administered 30 mins prior to challenge measured after 3 hrs relative to untreated control; type: functional; procedure, shortened: as §1
Rattus norvegicus [7] = assay: Antiinflammatory activity in albino rat assessed as inhibition of carrageenan-induced paw edema at 100 mg/kg, po administered 30 mins prior to challenge measured after 4 hrs relative to untreated control; type: functional; procedure, shortened: as §1
Rattus norvegicus [8] = assay: Antiinflammatory activity in albino rat assessed as inhibition of carrageenan-induced paw edema at 100 mg/kg, po administered 30 mins prior to challenge measured after 5 hrs relative to untreated control; type: functional; procedure, shortened: as §1
Rattus norvegicus [9] = assay: Gastric toxicity in albino rat assessed as loss of mucosal membrane at the area of ulceration at 100 mg/kg, po after 5 hrs by hematoxylin and eosin staining; type: organism-based; set-up: dose 100 mg/kg, route oral; details: in vivo; procedure, shortened: as §2
Rattus norvegicus [10] = assay: Gastric toxicity in albino rat assessed as edema at 100 mg/kg, po after 5 hrs by hematoxylin and eosin staining; type: organism-based; set-up: dose 100 mg/kg, route oral; details: in vivo; procedure, shortened: as §2
Rattus norvegicus [11] = assay: Gastric toxicity in albino rat assessed as capillary dilation in lamina propia below fundic gland at 100 mg/kg, po after 5 hrs by hematoxylin and eosin staining; type: organism-based; set-up: dose 100 mg/kg, route oral; details: in vivo; procedure, shortened: as §2
Rattus norvegicus [12] = assay: Gastric toxicity in albino rat assessed as capillary inflammatory cells appearance at 100 mg/kg, po after 5 hrs by hematoxylin and eosin staining; type: organism-based; set-up: dose 100 mg/kg, route oral; details: in vivo; procedure, shortened: as §2

O=C(CBr)Nc1ccc(C(=O)/C=C/c2ccc(Cl)cc2)cc1
inhibition in vivo at 100 mg/kg (Rattus norvegicus [1]): 52% | Activity (Rattus norvegicus [2]): Toxic | Activity (Rattus norvegicus [3]): Toxic | inhibition in vivo at 100 mg/kg (Rattus norvegicus [4]): 44% | UI (Rattus norvegicus [5]): 21.4 | inhibition in vivo at 100 mg/kg (Rattus norvegicus [6]): 59% | inhibition in vivo at 100 mg/kg (Rattus norvegicus [7]): 59% | inhibition in vivo at 100 mg/kg (Rattus norvegicus [8]): 54% | Activity (Rattus norvegicus [9]): Toxic

CC(=O)c1ccc(OCC(=O)Nc2ccc(C(=O)/C=C/c3ccc4c(c3)OCO4)cc2)cc1
inhibition in vivo at 100 mg/kg (Rattus norvegicus [1]): 43% | Activity (Rattus norvegicus [10]): Toxic | inhibition in vivo at 100 mg/kg (Rattus norvegicus [4]): 37% | UI (Rattus norvegicus [5]): 11.2 | inhibition in vivo at 100 mg/kg (Rattus norvegicus [6]): 57% | inhibition in vivo at 100 mg/kg (Rattus norvegicus [7]): 53% | Activity (Rattus norvegicus [11]): Toxic | inhibition in vivo at 100 mg/kg (Rattus norvegicus [8]): 50% | Activity (Rattus norvegicus [12]): Toxic
